High-throughput results from PubChem BioAssay.
LMPTP inh: LMPTP phosphatase inhibitors, primary screen, biochemical, fluorescence intensity, uHTS; Low molecular weight phosphotyrosine protein phosphatase (Homo sapiens), P24666; recombinant LMPTP-A, OMFP fluorogenic substrate; inhibition, % at 20 µM; hit rate 0.22% among 360,000; AID 651560, 2012;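 active = compounds that cut the enzyme signal by at least half of the control window in the single-dose screen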;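 note: plate controls were DMSO wells with enzyme plus substrate for no effect and substrate without enzyme for full effect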
Target sequence (P24666 whole entry, looked up): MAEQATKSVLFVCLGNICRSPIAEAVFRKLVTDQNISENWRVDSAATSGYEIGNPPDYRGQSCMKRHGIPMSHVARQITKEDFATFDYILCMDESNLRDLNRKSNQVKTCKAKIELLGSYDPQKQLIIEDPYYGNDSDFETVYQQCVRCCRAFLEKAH
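Test system: LMPTP-A, protein tyrosine phosphatase of low molecular weight; Input: 0.625 nM enzyme; Incubation: 50 min dark incubation at room temperature; Signal: endpoint fluorescence intensity from OMFP dephosphorylation; Read-out basis: % inhibition versus control wells.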
SUMO1 PPI mod: modulators of SUMO1 protein-protein interactions, primary screen, biochemical, uHTS; AID 602429, 2012; hit rate 0.33% among 360,000; inhibition, % at 20 µM; Small ubiquitin-related modifier 1 (Homo sapiens), P63165; SUMO1 binding to a labelled peptide, TR-FRET, 1 h; in the data active = inhibition above about 37%
Target sequence (P63165 whole entry, looked up): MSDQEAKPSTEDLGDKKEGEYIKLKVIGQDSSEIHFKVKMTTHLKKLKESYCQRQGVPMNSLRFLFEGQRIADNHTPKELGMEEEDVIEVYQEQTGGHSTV
Scp1 inh: Scp-1 phosphatase inhibitors, primary screen, biochemical, colorimetric, uHTS; Carboxy-terminal domain RNA polymerase II polypeptide A small phosphatase 1 (Homo …; Recombinant Scp1, phosphopeptide, malachite green phosphate absorbance; inhibition, % at 20 µM; hit rate 0.88% among 340,000;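 active = inhibition above about 50% at 20 µM, limit read from the data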;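 note: plate controls were DMSO wells with enzyme for no effect and wells lacking enzyme for full effect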
Target sequence (Q9GZU7 76-261 limits assumed): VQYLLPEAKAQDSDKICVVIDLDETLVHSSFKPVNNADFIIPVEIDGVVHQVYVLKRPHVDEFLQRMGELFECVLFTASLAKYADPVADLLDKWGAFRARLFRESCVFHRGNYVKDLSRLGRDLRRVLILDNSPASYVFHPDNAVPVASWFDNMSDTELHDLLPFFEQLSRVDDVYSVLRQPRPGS
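Assay system: SCP-1 catalytic fragment, aa 76-261 | Buffer or medium: Tris acetate buffer pH 5.5 with MgCl2 and Tween-20 | Compound: One concentration, 20 µM, with 1.0% DMSO | Also added: Phospho 17-mer peptide substrate | Signal: Absorbance at 630 nm | Incubation: 45 min enzyme reaction at room temperature | Measure: % inhibition of SCP-1 phosphate liberation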
STEP inh: STEP phosphatase inhibitors, primary screen, biochemical, fluorescence intensity, uHTS | hit rate 0.25% among 360,000 | AID 588621, 2011 | inhibition, % at 20 µM | Tyrosine-protein phosphatase non-receptor type 5 (Homo sapiens), P54829 | recombinant STEP, OMFP fluorogenic substrate;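 active = inhibition at 20 µM, scaled per plate between control wells, above about 37%, limit read from the data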;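 note: 0% = DMSO with enzyme and substrate and 100% = substrate only without enzyme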
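System: isolated STEP enzyme; schedule: 20 min enzyme reaction at room temperature, protected from light; medium: Bis-Tris buffer pH 6.0, 2.5 mM DTT, 0.005% Tween 20; signal: fluorescence, 480/540 nm; dosing: single compound dose of 20 µM, 1% DMSO final; also added: OMFP substrate, 25 µM final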
GRK2 aptamer HTS: compounds blocking aptamer binding on GRK2 – biochemical, human GRK2, bead flow cytometry, HTS, primary screen. hit rate 0.59% among 330,000. inhibition of aptamer binding, % at 10 µM. FAM-aptamer displacement from GRK2. AID 488847, 2010. Beta-adrenergic receptor kinase 1 (Homo sapiens), P25098;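 active = inhibition of aptamer binding above 40%, roughly 3 SD of noise, on plates passing a quality check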;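 note: median bead fluorescence of bound FAM aptamer so fluorescent compounds give negative values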
DNMT1 inh: human DNMT1 methyltransferase inhibitors, primary screen, biochemical, molecular beacon, fluorescence, HinP1I cleavage, uHTS; DNA (cytosine-5)-methyltransferase 1 (Homo sapiens), P26358; inhibition (reported as % activation of signal), % at 10 µM; hit rate 0.83% among 360,000; in the data active = inhibition above about 50%
DNMT1 interf DR: spectral interference with molecular beacon fluorescence, dose response, artefact control for DNMT1 inhibitor project, biochemical, fluorescent molecular beacon; AID 602382, 2012; IC50, µM; 200 tested, under 10 active; shares compounds with DNMT1 inh; spectral interference counter-screen; call rule not given here
DNMT1 inh conf: DNMT1 methyltransferase inhibitor retest, confirmation, biochemical, molecular beacon, fluorescence, single concentration | DNMT1 molecular beacon HinP1I cleavage | hit rate 8% among 2,300 | shares compounds with DNMT1 inh | inhibition, % at 10 µM | AID 602385, 2012;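 active = average inhibition of at least 30% in the single-concentration confirmation test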
Beacon interf: shows spectral interference in the DNMT1 beacon assay. DNMT1 molecular beacon spectral interference counterscreen, fluorescence 485/520. shares compounds with DNMT1 inh. hit rate 1% among 2,300. activation (fluorescence interference), % at 10 µM;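 active = activation of at least 30% at 10 µM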;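 note: DNMT1 catalytic domain with a HinP1I cleavage step and a FAM/dabcyl DNA beacon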
* marks the source's active call; other numbers are inactive results. Rows were chosen to be rich in hits. Some 2.1% of all compounds tested hit in one or more screens of this group.

O=C(Nc1ccc(Cl)cc1)c1cc(-c2cccs2)on1 was read as LMPTP inh 21, SUMO1 PPI mod 16, Scp1 inh 4, STEP inh 8, GRK2 aptamer HTS 0, DNMT1 inh 50*, DNMT1 inh conf 1 and Beacon interf 2.
COc1ccc(CCNC(=O)c2ccc(OCc3c(C)noc3C)cc2)cc1OC was read as LMPTP inh 0, SUMO1 PPI mod -6, Scp1 inh -2, STEP inh -3, GRK2 aptamer HTS 4, DNMT1 inh 54*, DNMT1 inh conf 10 and Beacon interf 9.
`CC(=O)NCCNc1nc2c(-c3ccccc3)nnn2c2ccccc12` gave LMPTP inh 3, SUMO1 PPI mod -14, Scp1 inh -1, STEP inh 5, GRK2 aptamer HTS 0 and DNMT1 inh 20.
Screening O=C(O)Cn1ncc2c1-c1ccoc1CC2 returned LMPTP inh -1, SUMO1 PPI mod 9, Scp1 inh 5, STEP inh -2, GRK2 aptamer HTS 0, DNMT1 inh 89*, DNMT1 inh conf 5 and Beacon interf 1.
Screening COc1cccc(N2CCN(S(=O)(=O)c3ccc(-c4cnc(C5CC5)o4)cc3)CC2)c1 returned LMPTP inh 0, SUMO1 PPI mod 7, Scp1 inh 3, STEP inh 0, GRK2 aptamer HTS 4 and DNMT1 inh 38.
`Cc1cc(C(=O)Nc2ccc3c(c2)CCC3)ccc1[N+](=O)[O-]` gave LMPTP inh 2, SUMO1 PPI mod -4, Scp1 inh -15, STEP inh 2, GRK2 aptamer HTS 1, DNMT1 inh 78*, DNMT1 inh conf 3 and Beacon interf 5.
Screening CC(=O)Nc1ccc(S(=O)(=O)Nc2nc3ccccc3nc2Nc2ccc(C(=O)O)c(O)c2)cc1 returned LMPTP inh 8, SUMO1 PPI mod 57*, Scp1 inh 87*, STEP inh 12, GRK2 aptamer HTS 16, DNMT1 inh 77*, DNMT1 inh conf 4 and Beacon interf 13.
Screening O=C(Cc1ccc(F)cc1)N/N=C/c1ccccn1 returned LMPTP inh -2, SUMO1 PPI mod 0, Scp1 inh -4, STEP inh 2, GRK2 aptamer HTS 3, DNMT1 inh 66*, DNMT1 inh conf 1 and Beacon interf -1.
For Cc1cccc(C(=O)Nc2ccc(C(=O)N/N=C/c3cccnc3)cc2)c1 the results were LMPTP inh -1, SUMO1 PPI mod 3, Scp1 inh -8, STEP inh -3, GRK2 aptamer HTS 0 and DNMT1 inh 1.
O=C(C[C@H]1CC[C@H]2[C@@H](COC[C@@H](O)CN2S(=O)(=O)c2ccc(F)cc2)O1)N[C@@H]1CCN(Cc2ccccc2)C1 was read as LMPTP inh -1 and SUMO1 PPI mod 1.
`Cc1ccc(-c2nnn3c2nc(NCCc2ccc(S(N)(=O)=O)cc2)c2ccccc23)cc1` gave LMPTP inh 21, SUMO1 PPI mod -4, Scp1 inh -2, STEP inh 2, GRK2 aptamer HTS 0, DNMT1 inh 89*, DNMT1 inh conf 7 and Beacon interf -2.
Screening COc1ccc(NC(=O)CNS(=O)(=O)c2ccc(Cl)cc2)cc1 returned LMPTP inh 0, SUMO1 PPI mod -4, Scp1 inh 3, STEP inh 0, GRK2 aptamer HTS 3 and DNMT1 inh 1.
CC1(C)CC(N=c2cc(-c3ccccc3)oc3ccc(Cl)cc23)CC(C)(C)N1 was read as LMPTP inh 0, SUMO1 PPI mod -15, Scp1 inh 3, STEP inh -2, DNMT1 inh 75*, DNMT1 interf DR >99, DNMT1 inh conf 33* and Beacon interf -6.
For Fc1cc(F)c2nc(Nc3nc4cc5c(cc4s3)OCO5)sc2c1 the results were LMPTP inh 11, SUMO1 PPI mod 83*, Scp1 inh 1, STEP inh 1, GRK2 aptamer HTS 2, DNMT1 inh 72*, DNMT1 inh conf -1 and Beacon interf -4.
For COc1cc(CNc2ccc3[nH]c(=O)[nH]c3c2)cc(Br)c1OCc1ccc(F)cc1 the results were LMPTP inh 0, SUMO1 PPI mod 13, Scp1 inh -3, STEP inh 1, GRK2 aptamer HTS 2 and DNMT1 inh -6.
NS(=O)(=O)c1ccc(CCNc2nc3c(-c4cccc(F)c4)nnn3c3ccccc23)cc1 was read as LMPTP inh 27, SUMO1 PPI mod -5, Scp1 inh -14, STEP inh 5, GRK2 aptamer HTS 0, DNMT1 inh 72*, DNMT1 inh conf 7 and Beacon interf -2.
For N#CC(C(O)c1ccccc1)N1CCOCC1 (stereo not drawn) the results were LMPTP inh -1, SUMO1 PPI mod 4, STEP inh -1 and DNMT1 inh -3.
For COc1ccc(NC(=O)CSc2ccccc2)c([N+](=O)[O-])c1 the results were LMPTP inh 0, SUMO1 PPI mod -39, Scp1 inh -8, STEP inh -1, GRK2 aptamer HTS 0 and DNMT1 inh -1.
`CCN1C(=S)N[C@@H](CCc2ccccc2)C(C(=O)OC)=C1C` gave LMPTP inh 1, SUMO1 PPI mod 7, Scp1 inh -4, STEP inh -2, GRK2 aptamer HTS 0 and DNMT1 inh 0.
O=C1O[C@H](CO)[C@@H](O)[C@H](O)[C@H]1O was read as LMPTP inh -1, SUMO1 PPI mod 3, Scp1 inh -6, STEP inh 0 and DNMT1 inh 1.
For CN1CCn2cnc(C(=O)NCCCCCNC(=O)OC(C)(C)C)c2C1=O the results were LMPTP inh -2, SUMO1 PPI mod -8, STEP inh 2 and DNMT1 inh 7.
For COc1cc2c(cc1OC)CN(C(=O)CCOc1ccccc1)CC2 the results were LMPTP inh 0, SUMO1 PPI mod -6, Scp1 inh -3, STEP inh 0, GRK2 aptamer HTS 0 and DNMT1 inh -3.
